ChEMBL document CHEMBL4425131, “Convergent Synthesis of Novel Muramyl Dipeptide Analogues: Inhibition of Porphyromonas gingivalis-Induced Pro-inflammatory Effects by High Doses of Muramyl Dipeptide” (J Med Chem, 2016)
Calls of active or inactive are those of the source. The rule behind the calls is not given here.

What was measured:
RAW264.7 [1] = test: Downregulation of Porphyromonas gingivalis-induced TNF-alpha protein expression in wild type mouse RAW264.7 cells at 10 to 200 ug/ml after 3 hrs by ELISA; type: functional, cell-based
Summary of the method: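 Macrophages left untreated, given P. gingivalis alone or test agent alone as controls, or co-treated with P. gingivalis plus 10, 100 or 200 µg/ml for 3 h. TNF-α in culture supernatant measured by ELISA kit; mean ± S.E.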

RAW264.7 [2] = test: Upregulation of AP1 protein expression in wild type mouse RAW264.7 cells after 3 hrs by Western blot analysis; type: functional, cell-based
Summary of the method: (§1)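 Macrophages left untreated, given a scrambled (SC) peptide as negative control, or treated with low (10 µg/ml) or high (100 µg/ml) MDP for 3 h. Whole-cell and nuclear protein fractions prepared with Hepes pH 7.9 buffers and probed by Western blot for A20, AP1, MyD88 or NFκB. Triplicate assays.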

RAW264.7 [3] = test: Upregulation of A20 protein expression in wild type mouse RAW264.7 cells after 3 hrs by Western blot analysis; type: functional, cell-based; summary of the method: as §1
RAW264.7 [4] = test: Downregulation of Porphyromonas gingivalis-induced RIP2 mRNA expression in wild type mouse RAW264.7 cells at 100 ug/ml after 3 hrs by RT-PCR analysis; type: functional, cell-based
Summary of the method: (§2)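 Macrophages in RPMI 1640 with 10% FBS, 37 °C, 5% CO2, left untreated, given P. gingivalis alone or test agent alone as controls, or co-treated with P. gingivalis plus 10, 100 or 200 µg/ml for 3 h. Total RNA analysed by real-time RT-PCR (SYBR Green) for NFkB, RIP2 or NOD2, normalized to GAPDH; mean ± S.E.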

RAW264.7 [5] = test: Downregulation of Porphyromonas gingivalis-induced NOD2 mRNA expression in wild type mouse RAW264.7 cells at 100 ug/ml after 3 hrs by RT-PCR analysis; type: functional, cell-based; summary of the method: as §2
RAW264.7 [6] = test: Downregulation of Porphyromonas gingivalis-induced NFkappaB mRNA expression in wild type mouse RAW264.7 cells at 100 ug/ml after 3 hrs by RT-PCR analysis; type: functional, cell-based; summary of the method: as §2
Mus musculus [7] = test: Antiinflammatory activity in wild type C57BL/6 mouse assessed as reduction of Porphyromonas gingivalis-induced septic shock at 2 to 8 mg/kg, ip; type: functional, organism-based
Peritoneal macrophage [8] = test: Effect on Porphyromonas gingivalis-induced TNFalpha expression in wild type mouse primary peritoneal macrophages at 10 ug/ml after 3 hrs by ELISA relative to control; type: functional
Summary of the method: (§3)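 Primary peritoneal macrophages from C57BL/6 mice cultured in RPMI 1640 with 10% FBS. Cells left untreated, given 10, 100 or 1,000 µg/ml MDP alone, given P. gingivalis alone, or co-treated with P. gingivalis plus 10, 100 or 1,000 µg/ml MDP for 3 h. TNF-α in conditioned medium measured by ELISA; mean ± S.E.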

Peritoneal macrophage [9] = test: Effect on Porphyromonas gingivalis-induced TNFalpha expression in wild type mouse primary peritoneal macrophages at 100 ug/ml after 3 hrs by ELISA relative to control; type: functional; summary of the method: as §3
Peritoneal macrophage [10] = test: Effect on Porphyromonas gingivalis-induced TNFalpha expression in wild type mouse primary peritoneal macrophages at 1 mg/ml after 3 hrs by ELISA relative to control; type: functional; summary of the method: as §3
RAW264.7 [11] = test: Effect on Porphyromonas gingivalis-induced NOD2 mRNA level in wild type mouse RAW264.7 cells at 10 ug/ml after 3 hrs by RT-PCR analysis relative to control; type: functional
Summary of the method: (§4)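 Macrophages left untreated (negative control), given P. gingivalis alone (positive control), or co-treated with P. gingivalis plus low (10 µg/ml) or high (100 µg/ml) MDP for 3 h. Total mRNA analysed by real-time RT-PCR for NOD2, RIP2 or A20, normalized to GAPDH. NOD2/RIP2 expressed relative to P. gingivalis alone (100%); A20 relative to the low-dose treatment (100%). Triplicates, mean ± SEM.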

[12] = Cytotoxicity against wild type mouse RAW264.7 cells assessed as survival rate at 10 ug/ml measured for 24 hrs by trypan blue assay relative to control; type: cell-based; details: wild type RAW264.7 cells, read-out: Survival
Summary of the method: (§5)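 WT mouse macrophages in RPMI 1640 with 10% FBS (37 °C, 5% CO2) were exposed to MDP for 0, 2, 4, 8, 12, 16, 18 or 24 h, then harvested with trypsin. Viability was counted by Trypan blue exclusion and expressed relative to 0 µg/ml MDP at 24 h (set as 100%). Done in triplicate; mean ± S.E.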

[13] = Cytotoxicity against wild type mouse RAW264.7 cells assessed as survival rate at 100 ug/ml measured for 24 hrs by trypan blue assay relative to control; type: cell-based; details: wild type RAW264.7 cells, read-out: Survival; summary of the method: as §5
[14] = Cytotoxicity against wild type mouse RAW264.7 cells assessed as survival rate at 1 mg/ml measured for 24 hrs by trypan blue assay relative to control; type: cell-based; details: wild type RAW264.7 cells, read-out: Survival; summary of the method: as §5
RAW264.7 [15] = test: Effect on Porphyromonas gingivalis-induced NOD2 mRNA level in wild type mouse RAW264.7 cells at 100 ug/ml after 3 hrs by RT-PCR analysis relative to control; type: functional; summary of the method: as §4
RAW264.7 [16] = test: Effect on Porphyromonas gingivalis-induced RIP2 mRNA level in wild type mouse RAW264.7 cells at 10 ug/ml after 3 hrs by RT-PCR analysis relative to control; type: functional; summary of the method: as §4
RAW264.7 [17] = test: Effect on Porphyromonas gingivalis-induced RIP2 mRNA level in wild type mouse RAW264.7 cells at 100 ug/ml after 3 hrs by RT-PCR analysis relative to control; type: functional; summary of the method: as §4
RAW264.7 [18] = test: Effect on A20 mRNA level in wild type mouse RAW264.7 cells at 10 ug/ml after 3 hrs by RT-PCR analysis relative to control; type: functional; summary of the method: as §4
RAW264.7 [19] = test: Effect on A20 mRNA level in wild type mouse RAW264.7 cells at 100 ug/ml after 3 hrs by RT-PCR analysis relative to control; type: functional; summary of the method: as §4
RAW264.7 [20] = test: Effect on AP1 protein level in wild type mouse RAW264.7 cells at 10 ug/ml after 3 hrs by Western blot analysis relative to SC peptide; type: functional; summary of the method: as §1
RAW264.7 [21] = test: Effect on A20 protein level in wild type mouse RAW264.7 cells at 10 ug/ml after 3 hrs by Western blot analysis relative to SC peptide; type: functional; summary of the method: as §1
RAW264.7 [22] = test: Effect on MyD88 protein level in wild type mouse RAW264.7 cells at 10 ug/ml after 3 hrs by Western blot analysis relative to SC peptide; type: functional; summary of the method: as §1
RAW264.7 [23] = test: Effect on NFkappaB protein level in wild type mouse RAW264.7 cells at 10 ug/ml after 3 hrs by Western blot analysis relative to SC peptide; type: functional; summary of the method: as §1
RAW264.7 [24] = test: Upregulation of Porphyromonas gingivalis-induced p21 protein level in wild type mouse RAW264.7 cells at 10 to 1000 ug/ml after 3 hrs by Western blot analysis; type: functional, cell-based
Summary of the method: (§6)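 Macrophages treated with MDP at 0, 10, 100 or 1,000 µg/ml, alone or together with P. gingivalis, for 3 h. Total protein probed by Western blot for p21 or p53, with actin as loading control. Triplicate assays.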

RAW264.7 [25] = test: Upregulation of Porphyromonas gingivalis-induced p53 protein level in wild type mouse RAW264.7 cells at 10 to 1000 ug/ml after 3 hrs by Western blot analysis; type: functional, cell-based; summary of the method: as §6
RAW264.7 [26] = test: Effect on AP1 protein level in wild type mouse RAW264.7 cells at 100 ug/ml after 3 hrs by Western blot analysis relative to SC peptide; type: functional; summary of the method: as §1
RAW264.7 [27] = test: Effect on A20 protein level in wild type mouse RAW264.7 cells at 100 ug/ml after 3 hrs by Western blot analysis relative to SC peptide; type: functional; summary of the method: as §1
RAW264.7 [28] = test: Effect on MyD88 protein level in wild type mouse RAW264.7 cells at 100 ug/ml after 3 hrs by Western blot analysis relative to SC peptide; type: functional; summary of the method: as §1
RAW264.7 [29] = test: Effect on NFkappaB protein level in wild type mouse RAW264.7 cells at 100 ug/ml after 3 hrs by Western blot analysis relative to SC peptide; type: functional; summary of the method: as §1
RAW264.7 [30] = test: Upregulation of A20 mRNA level in wild type mouse RAW264.7 cells at 100 ug/ml after 3 hrs by RT-PCR analysis relative to control; type: functional; summary of the method: as §4
RAW264.7 [31] = test: Upregulation of A20 promoter DNA level in wild type mouse RAW264.7 cells at 10 ug/ml after 3 hrs by ChIP assay; type: functional, cell-based
Summary of the method: (§7)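 RAW264.7 cells treated with low (10 µg/ml) or high (100 µg/ml) MDP for 3 h, or transfected overnight with 1 µg AP1 cDNA as comparator. 10 µg nuclear extract from cross-linked cells immunoprecipitated with 1 µg anti-AP1 antibody or normal mouse IgG at 4 °C for 4 h; A20 promoter and GAPDH fragments amplified by PCR from input and IPs. Triplicates.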

RAW264.7 [32] = test: Upregulation of A20 promoter DNA level in wild type mouse RAW264.7 cells at 100 ug/ml after 3 hrs by ChIP assay; type: functional, cell-based; summary of the method: as §7
Mus musculus [33] = test: Antiinflammatory activity in wild type C57BL/6 mouse assessed as reduction of Porphyromonas gingivalis-induced septic shock at 8 mg/kg, ip; type: functional, organism-based
[34] = Toxicity in Porphyromonas gingivalis-induced wild type C57BL/6 mouse septic shock model assessed as mortality at 2 mg/kg, ip; type: organism-based; details: in vivo
Summary of the method: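 Mice were 8–10-week-old WT C57BL/6, kept specific pathogen-free. They received a single i.p. co-injection of P. gingivalis (1 × 10^8/kg) plus MDP at 2 mg/kg (50 µg/mouse). Controls were DMSO alone or P. gingivalis alone. Animals were watched continuously for endotoxic response for 2 h after injection; n = 3 per group.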

CC(=O)N[C@H]1[C@@H](OCc2ccccc2)O[C@@H]2COC(C)(C)O[C@H]2[C@@H]1O[C@H](C)C(=O)N[C@@H](C)C(=O)N[C@H](CCC(=O)OCc1ccccc1)C(N)=O
Activity (RAW264.7 [1]): Active | Activity (RAW264.7 [2]): Active | Activity (RAW264.7 [3]): Active | Activity (RAW264.7 [4]): Active | Activity (RAW264.7 [5]): Active | Activity (RAW264.7 [6]): Active | Activity (Mus musculus [7]): Active

CC(=O)N[C@H]1C(O)O[C@H](CO)[C@@H](O)[C@@H]1O[C@H](C)C(=O)N[C@@H](C)C(=O)N[C@H](CCC(=O)O)C(N)=O (some centres not stated) [MURAMYL DIPEPTIDE]
Activity (Peritoneal macrophage [8]): 129% | Activity (Peritoneal macrophage [9]): 84% | Activity (Peritoneal macrophage [10]): 62% | Activity (RAW264.7 [11]): 136% | viability at 24 h, 10 ug/ml [12]: 92% | viability at 24 h, 100 ug/ml [13]: 89% | viability at 24 h, 1 mg/ml [14]: 88% | Activity (RAW264.7 [15]): 95% | Activity (RAW264.7 [16]): 103% | Activity (RAW264.7 [17]): 104% | Activity (RAW264.7 [18]): 117% | Activity (RAW264.7 [19]): 565% | Activity (RAW264.7 [20]): 135% | Activity (RAW264.7 [21]): 106% | Activity (RAW264.7 [22]): 274% | Activity (RAW264.7 [23]): 388% | Activity (RAW264.7 [24]): inactive | Activity (RAW264.7 [25]): inactive | Activity (RAW264.7 [26]): 282% | Activity (RAW264.7 [27]): 236% | Activity (RAW264.7 [28]): 144% | Activity (RAW264.7 [29]): 142% | fold change (FC) (RAW264.7 [30]): 5.6 | Activity (RAW264.7 [31]): inactive | Activity (RAW264.7 [32]): Active | Activity (RAW264.7 [1]): Active | Activity (RAW264.7 [2]): Active | Activity (RAW264.7 [3]): Active | Activity (Mus musculus [33]): Active | Activity [34]: Toxic
